One block for each molecule: values may come before it.
What was measured:
Format in all cases: ADME, organism-based
Homo sapiens [1] = assay: (§1) Drug level at end of dosing interval in HIV infected patient assessed as carbovir-triphosphate level per million cells at 300 mg BID by HPLC/MS/MS analysis; conditions: in vivo
Summary of the method: (§2)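 Steady-state crossover in HIV-1-infected adults, oral abacavir 600 mg QD or 300 mg BID, fasted ≥10 h before and 2 h after dosing; blood drawn predose and 2–24 h postdose on days 1 and 11. PBMC isolated, counted in duplicate, lysed in ice-cold 70% methanol; CBV-TP measured by LC-MS/MS after anion exchange and alkaline phosphatase hydrolysis, converted to fmol/million cells; noncompartmental analysis.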

Homo sapiens [2] = species on record: Homo sapiens; assay: AUC (0 to 24 hrs) in HIV infected male patient assessed as carbovir-triphosphate level per million cells at 600 mg QD by HPLC/MS/MS analysis; design: dose 600 mg, time < 24 hr; conditions: in vivo; summary of the method: as §2
Homo sapiens [3] = assay: as §1; conditions: in vivo; summary of the method: as §2; remark: listed apart in the source
Homo sapiens [4] = species on record: Homo sapiens; assay: (§3) Cmax in HIV infected patient assessed as carbovir-triphosphate level per million cells at 600 mg QD by HPLC/MS/MS analysis; design: dose 600 mg; conditions: in vivo; summary of the method: as §2
Homo sapiens [5] = species on record: Homo sapiens; assay: (§4) AUC (0 to 24 hrs) in HIV infected patient assessed as carbovir-triphosphate level per million cells at 600 mg QD by HPLC/MS/MS analysis; design: dose 600 mg, time < 24 hr; conditions: in vivo; summary of the method: as §2
Homo sapiens [6] = species on record: Homo sapiens; assay: (§5) AUC (0 to 24 hrs) in HIV infected patient assessed as carbovir-triphosphate level per million cells at 300 mg BID by HPLC/MS/MS analysis; design: time < 24 hr, dose 300 mg; conditions: in vivo; summary of the method: as §2
Homo sapiens [7] = species on record: Homo sapiens; assay: Ratio of AUC in HIV infected male patient assessed as carbovir-triphosphate level per million cells to AUC in HIV infected male patient at 600 mg QD by HPLC/MS/MS analysis; conditions: in vivo
Summary of the method: (§6)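 Per-subject ratio of intracellular CBV-TP AUC0-24 (PBMC, fmol/million cells, LC-MS/MS) to plasma abacavir AUC0-24 (HPLC-MS/MS), both by noncompartmental analysis from serial samples over 24 h on days 1 and 11 of oral 600 mg QD or 300 mg BID dosing in fasted HIV-1-infected adults.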

Homo sapiens [8] = species on record: Homo sapiens; assay: as §4; design: dose 600 mg, time < 24 hr; conditions: in vivo; summary of the method: as §2; remark: listed apart in the source
Homo sapiens [9] = species on record: Homo sapiens; assay: as §3; design: dose 600 mg; conditions: in vivo; summary of the method: as §2; remark: listed apart in the source
Homo sapiens [10] = species on record: Homo sapiens; assay: AUC (0 to 24 hrs) in HIV infected female patient assessed as carbovir-triphosphate level per million cells at 300 mg BID by HPLC/MS/MS analysis; design: dose 300 mg, time < 24 hr; conditions: in vivo
Homo sapiens [11] = species on record: Homo sapiens; assay: (§7) Cmax in HIV infected patient assessed as carbovir-triphosphate level per million cells at 300 mg BID by HPLC/MS/MS analysis; design: dose 300 mg; conditions: in vivo; summary of the method: as §2
Homo sapiens [12] = species on record: Homo sapiens; assay: as §5; design: dose 300 mg, time < 24 hr; conditions: in vivo; summary of the method: as §2
Homo sapiens [13] = species on record: Homo sapiens; assay: as §7; design: dose 300 mg; conditions: in vivo; summary of the method: as §2; remark: listed apart in the source
Homo sapiens [14] = species on record: Homo sapiens; assay: as §7; design: dose 300 mg; conditions: in vivo; summary of the method: as §2; remark: listed apart in the source
Homo sapiens [15] = species on record: Homo sapiens; assay: as §3; design: dose 600 mg; conditions: in vivo; summary of the method: as §2; remark: listed apart in the source
Homo sapiens [16] = assay: (§8) Drug level at the end of dosing interval in HIV infected patient at 300 mg BID by HPLC/MS/MS analysis; conditions: in vivo
Summary of the method: (§9)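 Plasma abacavir at steady state in HIV-1-infected adults dosed orally 600 mg QD or 300 mg BID under fasting, serial samples predose to 24 h (plus 1 h) on days 1 and 11; validated HPLC-MS/MS, calibration 2.5–2,500 ng/ml; noncompartmental parameters from actual times, BID AUC0-24 taken as 2 × AUC0-τ.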

[17] = (§10) AUC (0 to 24 hrs) in HIV infected patient at 600 mg QD by HPLC/MS/MS analysis; design: time < 24 hr, dose 600 mg; conditions: male, human, plasma; summary of the method: as §9
[18] = Cmax in HIV infected patient at 600 mg QD by HPLC/MS/MS analysis; design: dose 600 mg; conditions: human, in vivo; summary of the method: as §9
Homo sapiens [19] = assay: (§11) Drug level at the end of dosing interval in HIV infected patient at 600 mg QD by HPLC/MS/MS analysis; conditions: in vivo; summary of the method: as §9
Homo sapiens [20] = species on record: Homo sapiens; assay: Ratio of AUC in HIV infected patient assessed as assessed as carbovir-triphosphate level per million cells to AUC in HIV infected patient at 300 mg BID by HPLC/MS/MS analysis; conditions: in vivo; summary of the method: as §6
[21] = AUC (0 to 24 hrs) in HIV infected patient at 300 mg BID by HPLC/MS/MS analysis; design: time < 24 hr, dose 300 mg; conditions: human, plasma; summary of the method: as §9
[22] = as §10; design: dose 600 mg, time < 24 hr; conditions: human, plasma; summary of the method: as §9
[23] = Cmax in HIV infected patient at 300 mg BID by HPLC/MS/MS analysis; design: dose 300 mg; conditions: human, in vivo; summary of the method: as §9
Homo sapiens [24] = species on record: Homo sapiens; assay: Ratio of AUC in HIV infected patient assessed as carbovir-triphosphate level per million cells to AUC in HIV infected patient at 600 mg QD by HPLC/MS/MS analysis; conditions: in vivo; summary of the method: as §6
Homo sapiens [25] = assay: as §11; conditions: in vivo; summary of the method: as §9; remark: listed apart in the source
Homo sapiens [26] = species on record: Homo sapiens; assay: Ratio of AUC in HIV infected female patient assessed as assessed as carbovir-triphosphate level per million cells to AUC in HIV infected female patient at 300 mg BID by HPLC/MS/MS analysis; conditions: in vivo; summary of the method: as §6
Homo sapiens [27] = assay: as §8; conditions: in vivo; summary of the method: as §9; remark: listed apart in the source
Homo sapiens [28] = species on record: Homo sapiens; assay: Ratio of AUC in HIV infected female patient assessed as carbovir-triphosphate level per million cells to AUC in HIV infected female patient at 600 mg QD by HPLC/MS/MS analysis; conditions: in vivo; summary of the method: as §6
Homo sapiens [29] = species on record: Homo sapiens; assay: Ratio of AUC in HIV infected male patient assessed as assessed as carbovir-triphosphate level per million cells to AUC in HIV infected male patient at 300 mg BID by HPLC/MS/MS analysis; conditions: in vivo; summary of the method: as §6
Homo sapiens [30] = assay: as §8; conditions: in vivo; summary of the method: as §9; remark: listed apart in the source
Homo sapiens [31] = assay: as §11; conditions: in vivo; summary of the method: as §9; remark: listed apart in the source

- Ct (Homo sapiens [1]): 37.2 fmol/10^6 cells
- AUC (Homo sapiens [2]): 792 h·fmol/million cells
- Ct (Homo sapiens [3]): 18.7 fmol/10^6 cells
- Cmax (Homo sapiens [4]): 198 fmol/10^6 cells
- AUC (Homo sapiens [5]): 1851 h·fmol/million cells
- AUC (Homo sapiens [6]): 814 h·fmol/million cells
- AUC (Homo sapiens [7]): 1051 fmol·h
- AUC (Homo sapiens [8]): 1051 h·fmol/million cells
- Cmax (Homo sapiens [9]): 114 fmol/10^6 cells
- AUC (Homo sapiens [10]): 1138 h·fmol/million cells
- Cmax (Homo sapiens [11]): 82.5 fmol/10^6 cells
- AUC (Homo sapiens [12]): 688 h·fmol/million cells
- Cmax (Homo sapiens [13]): 58.5 fmol/10^6 cells
- Cmax (Homo sapiens [14]): 49.3 fmol/10^6 cells
- Cmax (Homo sapiens [15]): 86.5 fmol/10^6 cells
Structure (SMILES): Nc1nc(=O)c2ncn([C@H]3C=C[C@@H](COP(=O)(O)OP(=O)(O)OP(=O)(O)O)C3)c2[nH]1 [CARBOVIR 5'-TRIPHOSPHATE, (-)-]

- Ct (Homo sapiens [16]): 0.018 µg/mL
- AUC at 24 h [17]: 7260 ng·h/mL
- Cmax ([18]; female): 4830 ng/mL
- Cmax [18]: 3850 ng/mL
- Cmax ([18]; male): 3430 ng/mL
- Ratio AUC (Homo sapiens [7]): 109
- Ct (Homo sapiens [19]): 0.009 µg/mL
- Ratio AUC (Homo sapiens [20]): 103
- AUC at 24 h ([21]; female): 10900 ng·h/mL
- AUC at 24 h [21]: 7900 ng·h/mL
- AUC at 24 h ([21]; male): 6740 ng·h/mL
- AUC at 24 h ([22]; female): 11700 ng·h/mL
- AUC at 24 h [22]: 8520 ng·h/mL
- Cmax [23]: 1840 ng/mL
- Cmax ([23]; male): 1590 ng/mL
- Ratio AUC (Homo sapiens [24]): 123
- Ct (Homo sapiens [25]): 0.008 µg/mL
- Ratio AUC (Homo sapiens [26]): 105
- Ct (Homo sapiens [27]): 0.026 µg/mL
- Ratio AUC (Homo sapiens [28]): 158
- Ratio AUC (Homo sapiens [29]): 102
- Ct (Homo sapiens [30]): 0.015 µg/mL
- Ct (Homo sapiens [31]): 0.009 µg/mL
Structure (SMILES): Nc1nc(NC2CC2)c2ncn([C@H]3C=C[C@@H](CO)C3)c2n1 [ABACAVIR]

From ChEMBL document CHEMBL1649148, “Steady-state pharmacokinetics of abacavir in plasma and intracellular carbovir triphosphate following administration of abacavir at 600 milligrams once daily and 300 milligrams twice daily in human immunodeficiency virus-infected subjects” (Antimicrob Agents Chemother, 2009)
